According to PMC8968902 (Haematologica, 2021):

Experiments:
[1] = reported half-lives; cited from earlier work
[2] = test system: TNFa; conditions: BTKi-naïve patients; cited from earlier work
[3] = test system: CCL3; conditions: BTKi-naïve patients; cited from earlier work
[4] = test system: CCL4; conditions: BTKi-naïve patients; cited from earlier work
[5] = Pharmacokinetics in patients; format: in vivo, human; conditions: 38 patients, 20.5-410 mg BID
Procedure, shortened: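 Phase Ib, patients with relapsed/refractory CLL or other B-cell malignancies; test compound given orally as capsules twice daily at seven escalating dose levels, 20.5 mg/dose up to 410 mg BID. Pharmacokinetic data from 38 patients across the ~12 hour dosing interval; trough concentrations taken on cycle 1 day 8.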

[6] = biological target: BTK WT (Homo sapiens, UniProt Q06187); experiment: In vitro cellular assay, BTK residence time, BTK WT; format: cell-based; conditions: read-out: BTK residence time
[7] = test system: relapsed/refractory CLL or other B-cell malignancies; experiment: Phase Ib dose-escalation study: clinical activity; format: in vivo, human
[8] = test system: CCL3; experiment: Serum cytokine levels by ELISA in CLL patients; format: in vivo, human; conditions: after one cycle, 246, 328 and 410 mg dose levels
[9] = Phase Ib dose-escalation study: safety and tolerability in patients; format: in vivo, human
[10] = test system: TNFa; experiment: Serum cytokine levels by ELISA in CLL patients; format: in vivo, human; conditions: after one cycle, 246, 328 and 410 mg dose levels
[11] = test system: CCL4; experiment: Serum cytokine levels by ELISA in CLL patients; format: in vivo, human; conditions: after one cycle, 246, 328 and 410 mg dose levels
[12] = Protein binding; format: in vitro ADME

BTK WT, sequence (Q06187 whole entry): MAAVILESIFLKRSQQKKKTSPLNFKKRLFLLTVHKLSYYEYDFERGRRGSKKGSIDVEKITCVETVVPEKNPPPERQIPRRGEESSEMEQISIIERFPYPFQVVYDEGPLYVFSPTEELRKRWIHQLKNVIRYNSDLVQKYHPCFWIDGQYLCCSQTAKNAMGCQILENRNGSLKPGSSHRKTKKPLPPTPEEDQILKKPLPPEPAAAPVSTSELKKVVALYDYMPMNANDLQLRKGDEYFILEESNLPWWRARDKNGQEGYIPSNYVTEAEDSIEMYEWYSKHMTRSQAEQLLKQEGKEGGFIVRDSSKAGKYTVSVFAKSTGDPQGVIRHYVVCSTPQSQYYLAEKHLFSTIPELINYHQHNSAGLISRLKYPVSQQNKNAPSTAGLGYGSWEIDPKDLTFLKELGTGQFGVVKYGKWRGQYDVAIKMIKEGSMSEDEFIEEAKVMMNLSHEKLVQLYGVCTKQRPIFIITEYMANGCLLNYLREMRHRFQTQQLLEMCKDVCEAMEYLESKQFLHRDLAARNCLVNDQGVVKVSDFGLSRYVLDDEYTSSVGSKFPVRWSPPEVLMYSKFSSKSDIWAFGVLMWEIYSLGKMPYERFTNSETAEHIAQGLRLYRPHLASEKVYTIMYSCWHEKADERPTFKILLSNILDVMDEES

O=C(c1ccc(Oc2ccccc2)cc1Cl)c1c[nH]c2ncnc(N[C@@H]3CC[C@@H](CO)OC3)c12 [ARQ 531]
Half-life [1]: ~55 h

COc1ccc(F)cc1C(=O)NCc1ccc(-c2nn([C@@H](C)C(F)(F)F)c(N)c2C(N)=O)cc1 [Pirtobrutinib, pirtobrutinib]
Half-life [1]: approximately 20 hours

C=CC(=O)N1CCC[C@@H](n2nc(-c3ccc(Oc4ccccc4)cc3)c3c(N)ncnc32)C1 [Ibrutinib, ibrutinib]
Median decrease in TNFa [2]: ≥ 80%
Median decrease in CCL3 [3]: ≥ 80%
Median decrease in CCL4 [4]: ≥ 80%

NC(=O)[C@H]1CCN(c2ncnc(N)c2F)C[C@@H]1N1CCC[C@@H](Nc2cc(Cl)cc(C(F)(F)F)c2)C1=O [Vecabrutinib, vecabrutinib]
Dose proportionality of exposure and median steady-state Ctrough [5]: approximately dose-proportional
residence time [6]: 15 min
Best response of stable disease (SD), patients ([7]; 11 CLL, 1 MCL, 1 marginal zone lymphoma): 13 patients
Patients with PR or SD who received vecabrutinib for ≥6 months ([7]; of 14 patients with PR or SD): Eight
Median time on study treatment ([7]; patients with PR or SD): 28.5 weeks
Mean reduction in serum CCL3 [8]: 34-62%
Grade ≥3 AE at the two highest dose levels ([9]; 328 and 410 mg BID): no grade ≥3 AE observed
AE considered treatment-related by the investigator: anemia ([9]; all patients): 10%
AE considered treatment-related by the investigator: fatigue ([9]; all patients): 10%
Grade ≥3 AE: anemia ([9]; all patients): 23%
Grade ≥3 AE: thrombocytopenia ([9]; all patients): 10%
Patients with one or more serious AE (SAE) ([9]; all patients): seven
Treatment-emergent AE: anemia ([9]; all patients): 31%
Treatment-emergent AE: dyspnea ([9]; all patients): 21%
Treatment-emergent AE: fatigue ([9]; all patients): 21%
Treatment-emergent AE: headache ([9]; all patients): 21%
Treatment-emergent AE: nausea ([9]; all patients): 21%
Maximum-tolerated dose ([9]; doses 20.5-410 mg BID): not reached
Cardiac events or clinically significant electrocardiogram findings ([9]; human, in vivo): no cardiac events or clinically significant electrocardiogram findings
Dose-dependent toxicity ([9]; human, in vivo): No obvious pattern of dose-dependent toxicity
SAE related to study treatment per the investigator ([9]; human, in vivo): No SAE were considered related to study treatment
SAE: hematuria ([9]; human, in vivo): 1 patient
SAE: intestinal perforation ([9]; human, in vivo): 1 patient
SAE: lymphocytosis ([9]; human, in vivo): 1 patient
Dose up to which well-tolerated ([9]; oral capsules, highest dose studied): 410 mg BID
Mean reduction in serum TNFa [10]: 24-57%
Mean reduction in serum CCL4 [11]: 33-59%
Protein bound [12]: 98.7%
